Source: ChEMBL document CHEMBL1133591, “Potent derivatives of glucagon-like peptide-1 with pharmacokinetic properties suitable for once daily administration” (J Med Chem, 2000)
Numbered stars: 1 amine (or outer) side, 2 acyl side, 3 side chain; on linkers, the order of the positions; unused ones are H or OH. Square brackets hold non-standard residues; d marks the D form. Side chains are listed from the residue outwards. Peptide text beside a SMILES is read from it. * marks the point of attachment. ξ: configuration not given here. ξγGlu = O=C(O)C(CCC(=O)[*:2])N[*:1]; Palmitoyl = CCCCCCCCCCCCCCCC(=O)*; ξK = NCCCCC(N)C(=O)O

Target: Glucagon-like peptide 1 receptor (Homo sapiens, UniProt P43220)
Assay: Potency measured using recombinant human GLP-1 receptor expressed in Baby Hamster Kidney (BHK)cells
Format: cell-based
Conditions: not given

Chain of Glucagon-like peptide 1 receptor (P43220 whole entry): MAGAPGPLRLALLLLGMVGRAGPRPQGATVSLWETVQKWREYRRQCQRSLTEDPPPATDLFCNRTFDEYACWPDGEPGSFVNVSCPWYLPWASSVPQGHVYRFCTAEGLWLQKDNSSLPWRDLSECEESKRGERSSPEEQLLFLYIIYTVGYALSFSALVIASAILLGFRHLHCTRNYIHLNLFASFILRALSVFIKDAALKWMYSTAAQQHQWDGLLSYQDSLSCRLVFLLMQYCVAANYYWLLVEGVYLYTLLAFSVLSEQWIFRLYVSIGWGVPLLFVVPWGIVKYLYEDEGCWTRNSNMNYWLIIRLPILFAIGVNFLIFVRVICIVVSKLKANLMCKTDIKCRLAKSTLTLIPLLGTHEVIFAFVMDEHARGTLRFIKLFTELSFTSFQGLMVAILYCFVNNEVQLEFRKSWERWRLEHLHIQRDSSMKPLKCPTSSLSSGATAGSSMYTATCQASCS

Row | EC50 [nM] | Structure (SMILES)
1 | 0.328 | CCCCCCCCCCCCCCCC(=O)NC(CCC(=O)NCCCCC(NC(=O)CNC(=O)[C@H](CCCN=C(N)N)NC(=O)CNC(=O)[C@H](CCCN=C(N)N)NC(=O)[C@@H](NC(=O)[C@H](CC(C)C)NC(=O)[C@H](Cc1c[nH]c2ccccc12)NC(=O)[C@H](C)NC(=O)[C@@H](NC(=O)[C@H](Cc1ccccc1)NC(=O)[C@H](CCC(=O)O)NC(=O)[C@H](CCCN=C(N)N)NC(=O)[C@H](C)NC(=O)[C@H](C)NC(=O)[C@H](CCC(N)=O)NC(=O)CNC(=O)[C@H](CCC(=O)O)NC(=O)[C@H](CC(C)C)NC(=O)[C@H](Cc1ccc(O)cc1)NC(=O)[C@H](CO)NC(=O)[C@H](CO)NC(=O)[C@@H](NC(=O)[C@H](CC(=O)O)NC(=O)[C@H](CO)NC(=O)[C@@H](NC(=O)[C@H](Cc1ccccc1)NC(=O)[C@@H](NC(=O)CNC(=O)[C@H](CCC(=O)O)NC(=O)CNC(=O)[C@@H](N)Cc1c[nH]cn1)[C@@H](C)O)[C@@H](C)O)C(C)C)[C@@H](C)CC)C(C)C)C(=O)O)C(=O)O (stereo not given in full) (H-HGEGTFTSDVSSYLEGQAAREFIAWLVRGRG[ξK]([ξγGlu-Palmitoyl])-OH)

System: not listed separately
Assay: Plasma half life was determined in pigs
Format: ADME, organism-based, Sus scrofa
Conditions: pig
Procedure, shortened: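 Landrace × Duroc × Yorkshire pigs, 25–50 kg, two per compound; single sc dose, 0.5 nmol/kg for analogues, 15 nmol/kg for GLP-1. Jugular catheter blood at 0–72 h, extra early samples for GLP-1; EDTA/aprotinin/bacitracin-stabilized plasma. Unextracted plasma assayed by N-terminal-specific GLP-1 radioimmunoassay against spiked pig-plasma calibrators; half-life calculated per pig, reported as mean ± SD.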

Row | half-life [h] | Structure (SMILES)
2 | 31 | CCCCCCCCCCCCCCCC(=O)NCCCC(=O)NCCCC[C@H](NC(=O)[C@H](C)NC(=O)[C@H](C)NC(=O)[C@H](CCC(N)=O)NC(=O)CNC(=O)[C@H](CCC(=O)O)NC(=O)[C@H](CC(C)C)NC(=O)[C@H](Cc1ccc(O)cc1)NC(=O)[C@H](CO)NC(=O)[C@H](CO)NC(=O)[C@@H](NC(=O)[C@H](CC(=O)O)NC(=O)[C@H](CO)NC(=O)[C@@H](NC(=O)[C@H](Cc1ccccc1)NC(=O)[C@@H](NC(=O)CNC(=O)[C@H](CCC(=O)O)NC(=O)[C@H](C)NC(=O)[C@@H](N)Cc1c[nH]cn1)[C@@H](C)O)[C@@H](C)O)C(C)C)C(=O)N[C@@H](CCC(=O)O)C(=O)N[C@@H](Cc1ccccc1)C(=O)N[C@H](C(=O)N[C@@H](C)C(=O)N[C@@H](Cc1c[nH]c2ccccc12)C(=O)N[C@@H](CC(C)C)C(=O)N[C@H](C(=O)N[C@@H](CCCN=C(N)N)C(=O)NCC(=O)N[C@@H](CCCN=C(N)N)C(=O)NCC(=O)O)C(C)C)[C@@H](C)CC
3 | 15 | CCCCCCCCCCCC(=O)NC(CCC(=O)NCCCC[C@H](NC(=O)[C@H](C)NC(=O)[C@H](C)NC(=O)[C@H](CCC(N)=O)NC(=O)CNC(=O)[C@H](CCC(=O)O)NC(=O)[C@H](CC(C)C)NC(=O)[C@H](Cc1ccc(O)cc1)NC(=O)[C@H](CO)NC(=O)[C@H](CO)NC(=O)[C@@H](NC(=O)[C@H](CC(=O)O)NC(=O)[C@H](CO)NC(=O)[C@@H](NC(=O)[C@H](Cc1ccccc1)NC(=O)[C@@H](NC(=O)CNC(=O)[C@H](CCC(=O)O)NC(=O)[C@H](C)NC(=O)[C@@H](N)Cc1c[nH]cn1)[C@@H](C)O)[C@@H](C)O)C(C)C)C(=O)N[C@@H](CCC(=O)O)C(=O)N[C@@H](Cc1ccccc1)C(=O)N[C@H](C(=O)N[C@@H](C)C(=O)N[C@@H](Cc1c[nH]c2ccccc12)C(=O)N[C@@H](CC(C)C)C(=O)N[C@H](C(=O)N[C@@H](CCCN=C(N)N)C(=O)NCC(=O)N[C@@H](CCCN=C(N)N)C(=O)NCC(=O)O)C(C)C)[C@@H](C)CC)C(=O)O (stereo not given in full)
4 | 8.8 | CCCCCCCCCCCCCCCC(=O)NCCC(=O)NCCCC[C@H](NC(=O)[C@H](C)NC(=O)[C@H](C)NC(=O)[C@H](CCC(N)=O)NC(=O)CNC(=O)[C@H](CCC(=O)O)NC(=O)[C@H](CC(C)C)NC(=O)[C@H](Cc1ccc(O)cc1)NC(=O)[C@H](CO)NC(=O)[C@H](CO)NC(=O)[C@@H](NC(=O)[C@H](CC(=O)O)NC(=O)[C@H](CO)NC(=O)[C@@H](NC(=O)[C@H](Cc1ccccc1)NC(=O)[C@@H](NC(=O)CNC(=O)[C@H](CCC(=O)O)NC(=O)[C@H](C)NC(=O)[C@@H](N)Cc1c[nH]cn1)[C@@H](C)O)[C@@H](C)O)C(C)C)C(=O)N[C@@H](CCC(=O)O)C(=O)N[C@@H](Cc1ccccc1)C(=O)N[C@H](C(=O)N[C@@H](C)C(=O)N[C@@H](Cc1c[nH]c2ccccc12)C(=O)N[C@@H](CC(C)C)C(=O)N[C@H](C(=O)N[C@@H](CCCN=C(N)N)C(=O)NCC(=O)N[C@@H](CCCN=C(N)N)C(=O)NCC(=O)O)C(C)C)[C@@H](C)CC
5 | 14 | CCCCCCCCCCCCCCCC(=O)N[C@@H](CCC(=O)NCCCC[C@H](NC(=O)[C@H](C)NC(=O)[C@H](C)NC(=O)[C@H](CCC(N)=O)NC(=O)CNC(=O)[C@H](CCC(=O)O)NC(=O)[C@H](CC(C)C)NC(=O)[C@H](Cc1ccc(O)cc1)NC(=O)[C@H](CO)NC(=O)[C@H](CO)NC(=O)[C@@H](NC(=O)[C@H](CC(=O)O)NC(=O)[C@H](CO)NC(=O)[C@@H](NC(=O)[C@H](Cc1ccccc1)NC(=O)[C@@H](NC(=O)CNC(=O)[C@H](CCC(=O)O)NC(=O)[C@H](C)NC(=O)[C@@H](N)Cc1cnc[nH]1)[C@@H](C)O)[C@@H](C)O)C(C)C)C(=O)N[C@@H](CCC(=O)O)C(=O)N[C@@H](Cc1ccccc1)C(=O)N[C@H](C(=O)N[C@@H](C)C(=O)N[C@@H](Cc1c[nH]c2ccccc12)C(=O)N[C@@H](CC(C)C)C(=O)N[C@H](C(=O)N[C@@H](CCCNC(=N)N)C(=O)NCC(=O)N[C@@H](CCCNC(=N)N)C(=O)NCC(=O)O)C(C)C)[C@@H](C)CC)C(=O)O
